Publication PMC12443483 (Journal of the American Chemical Society, 2025)
Several values for one entry are separate records, joined by “and”; a condition that tells them apart may be missing. Identical values can stand only once.

How the values were obtained:
αS = αS (Homo sapiens, UniProt P37840); assay: Monitoring αS aggregation over prolonged agitation; type: biochemical; conditions: PBS buffer, 37 °C; for Detection of early αS aggregation species (misfolding, oligomers/protofibrils): 0–40 hours
αS fibrils [1] = target: T1, αS fibrils (Homo sapiens, UniProt P37840); assay: Concentration-dependent binding λem and local dielectric constant on αS fibrils; conditions: for Dielectric constant of local environment of probe bound to αS fibrils: calculated from fits of λem in solvents, 581 nm for 3c, 617 nm for 4a
[2] = Photophysical characterization by absorption and fluorescence spectroscopy; type: physicochemical; conditions: for Absorbance λabs (maximum absorption wavelength) / Emission λem (maximum emission wavelength) / ε (molar absorption coefficient at maximum absorption wavelength): 25 μM probe in CH3CN/PBS pH 7.4; for Stokes Shift: difference between λabs and λem, CH3CN/PBS pH 7.4
Method in brief: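 Probe at 25 μM final in CH3CN/PBS (50:50 v/v), pH 7.4. Absorption and emission spectra were recorded, with excitation at each probe's absorption maximum. ε was taken at the absorption maximum, and Stokes shift as the absorption–emission maximum difference. Quantum yield (error limit ±5) was measured in this mixture and also in CH3CN.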

[3] = Temperature dependence of fluorescence in methanol/glycerol mixtures; type: physicochemical
Method in brief: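 Fluorescence of 25 μM probe was measured in methanol/glycerol mixtures of varying viscosity at 25 and 42 °C. Fluorescence fold change was plotted against viscosity.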

[4] = Viscosity sensitivity: fluorescence in ethylene glycol/glycerol mixtures; type: physicochemical; conditions: EG/G mixtures 16 to 851 cP; for Viscosity sensitivity χ2: second-order polynomial regression, 25 μM probe
Method in brief: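 Fluorescence was measured in ethylene glycol/glycerol mixtures spanning 16–851 cP; the two solvents were chosen for closely matched dielectric constants, to minimise polarity effects. χ2 was derived from second-order polynomial regression of intensity against viscosity.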

αS/pLK condensates = assay: CLSM staining of αS/pLK LLPS condensates relative to αS fibrils; conditions: αS 100 μM / pLK 0.25 mg/mL, LLPS buffer
Method in brief: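 Condensates of αS (100 μM) and poly-L-lysine (0.25 mg/mL), doped with 5% Acd-labelled αS (position 94) and 5% FITC-poly-L-lysine, stained and imaged by confocal microscopy. Channels: Acd 430–480 nm (Ex 405 nm); FITC 500–540 nm; probe Ex 561 nm, Em 570–620 or 630–680 nm. Probe intensity in condensates was divided by that with αS fibrils. Buffer: HEPES/NaCl/TCEP pH 7.4 with 15% PEG-8000, room temperature. SD of >3 measurements.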

αS fibrils [5] = target: T1, αS fibrils; assay: Competition binding studies with ThT, Ex6 and BF2846 on αS fibrils; conditions: for Competition with ThT: some ThT emission remained at saturating concentrations
αS fibrils [6] = target: T1, αS fibrils; assay: Turn-on fluorescence upon binding to αS fibrils; conditions: for Brightness increase upon binding to αS fibrils / Emission wavelength upon binding to αS fibrils: 10 μM probe, 50 μM αS fibrils; for Fluorescence lifetime (τ) upon binding to αS fibrils: bound to αS fibrils
Method in brief: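 Emission spectra of 10 μM probe were recorded with 50 μM αS monomer or fibrils. Samples were also photographed under a 365 nm hand-held UV lamp.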

[7] = Polarity sensitivity: emission across solvents with varying dielectric constants; type: physicochemical; conditions: for Polarity sensitivity: λem versus solvent dielectric constant; for Emission wavelength range (solvatochromism): depending on solvent polarity
αS monomer = αS monomer (Homo sapiens, UniProt P37840); assay: Fluorescence with TMAO-induced αS misfolding/oligomers; type: biochemical
Method in brief: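 Monomeric αS (50 μM) was exposed to trimethylamine N-oxide at 2, 4 or 6 M to induce misfolding or oligomers, then probe fluorescence was read. Fold change is relative to free probe in Tris buffer containing the same TMAO concentration.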

PDD-derived AFs = PDD-derived AFs (Homo sapiens, UniProt P37840); assay: Fluorescence with amplified fibrils; type: binding; conditions: 1 μM probe, 1 μM AFs, average of three PDD patients
Method in brief: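 Probe (1 μM) was mixed with amplified fibrils (1 μM) or brain lysates from three PDD patients, and the averages are shown. Ex/Em was set per probe: 463/580 or 484/620 nm, with ThT reference at 450/482 nm. Fold change is after subtracting free probe fluorescence in PBS. Error bars are SD of 3 measurements.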

Aβ1–42 fibrils = assay: Amyloid selectivity: turn-on with αS fibrils relative to Aβ1–42 fibrils; type: binding; conditions: 1 μM probe
tau fibrils = assay: Amyloid selectivity: turn-on with αS fibrils relative to tau fibrils; type: binding; conditions: 1 μM probe
αS fibrils [8] = target: T1, αS fibrils; assay: Binding affinity; conditions: for Kd: read-out: Dissociation constant (Kd), probe 10 nM–10 μM with 100 μM αS fibrils
αS/Tau0N4R condensates = assay: CLSM staining of αS/tau condensates relative to αS fibrils; conditions: 80 μM αS / 40 μM tau, LLPS buffer
Tau0N4R condensates [9] = target: Tau0N4R condensates (Homo sapiens, UniProt P10636); assay: CLSM staining of Tau0N4R condensates with and without αS; conditions: 40 μM Tau0N4R without αS, 630–680 nm channel
Sequence of Tau0N4R condensates (Homo sapiens, UniProt P10636) (P10636 2-383 isoform P10636-6): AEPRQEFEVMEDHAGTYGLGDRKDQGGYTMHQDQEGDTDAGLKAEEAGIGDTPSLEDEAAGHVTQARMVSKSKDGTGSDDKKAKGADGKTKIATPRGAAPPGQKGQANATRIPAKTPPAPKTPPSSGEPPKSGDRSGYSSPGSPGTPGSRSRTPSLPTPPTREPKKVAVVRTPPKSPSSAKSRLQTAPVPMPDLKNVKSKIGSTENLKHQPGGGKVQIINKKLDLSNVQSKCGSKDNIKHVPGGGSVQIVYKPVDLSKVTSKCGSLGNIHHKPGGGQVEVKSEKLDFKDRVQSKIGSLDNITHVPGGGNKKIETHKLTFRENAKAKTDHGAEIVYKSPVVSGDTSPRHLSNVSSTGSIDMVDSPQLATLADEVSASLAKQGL
Method in brief: (§1)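 Confocal imaging of 40 μM Tau0N4R condensates, with or without 80 μM αS, doped with 5% AF488-labelled Tau0N4R. Buffer: 20 mM HEPES, 150 mM NaCl, 1 mM TCEP, pH 7.4, 15% PEG-8000, room temperature. Probe read at Ex 561 nm, Em 630–680 nm; AF488-tau at Ex 488 nm, Em 500–540 nm. Error bars are SD of >3 measurements.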

Tau0N4R condensates [10] = assay: as above; conditions: 40 μM Tau0N4R with or without 80 μM αS
Method in brief: as §1

[11] = 2 M TMAO, 50 μM αS monomer, 10 μM probe
[12] = 4 M TMAO, 50 μM αS monomer, 10 μM probe
[13] = 6 M TMAO, 50 μM αS monomer, 10 μM probe

SMILES | Detection of early αS aggregation species (misfolding, oligomers/protofibrils) (αS) | λem as probe concentration increased (αS fibrils [1]; bound to αS fibrils) [nm] | Dielectric constant of local environment of probe bound to αS fibrils (αS fibrils [1]) | Absorbance λabs (maximum absorption wavelength) [2] [nm] | Emission λem (maximum emission wavelength) [2] [nm] | ε (molar absorption coefficient at maximum absorption wavelength) [2] [M⁻¹ cm⁻¹] | Fluorescence QY ([2]; CH3CN/PBS pH 7.4, 25 μM) [%] | Stokes Shift [2] [nm] | Fluorescence QY ([2]; in CH3CN) | Fluorescence change between 25 °C and 42 °C [3] [fold] | Fluorescence intensity change with viscosity [4] | Viscosity sensitivity χ2 [4] | Staining efficiency: probe intensity ratio αS/pLK condensates to αS fibrils (αS/pLK condensates) [fold] | Displacement of probe fluorescence by BF2846 (Site B binder) (αS fibrils [5]) | Displacement of probe fluorescence by Ex6 (Site A binder) (αS fibrils [5]) | Competition with ThT (αS fibrils [5]) | Brightness increase upon binding to αS fibrils (αS fibrils [6]) [fold] | Polarity sensitivity [7] | Fluorescence with PDD-derived AFs compared to unamplified lysate (PDD-derived AFs) | Staining: probe intensity ratio αS/Tau condensates to αS fibrils (αS/Tau0N4R condensates) [fold] | further results
Cc1c(C)n2c(/C=C/c3ccc(N(C)C)cc3)c(C)c(=O)n2c1=O [3c] | unable to detect changes within 20 h | 575 to 581 | 35.9 | 418 | 604 | 30400 | 0.5 | 186 | 7.3 ± 0.3% and 7.3% | 2.48 | 3.82 fold | 0.6 ×10^−3 | 0.68 | partially displaced | not displaced | competed with the promiscuous binder ThT | 476 | 32.1 | 2.4 fold | 0.37 | λem shift as concentration increased (αS fibrils [1]; bound to αS fibrils): 6 nm; Emission wavelength upon binding to αS fibrils (αS fibrils [6]): 580 nm; Fluorescence lifetime (τ) upon binding to αS fibrils (αS fibrils [6]): 2.27 ns; λem with αS/TMAO (αS monomer; 4 M TMAO): 566 nm; λem with αS/TMAO (αS monomer; 6 M TMAO): 560 nm; Turn-on for αS fibrils relative to Aβ1–42 fibrils (Aβ1–42 fibrils): 5.2 fold; Turn-on for αS fibrils relative to tau fibrils (tau fibrils): 2.8 fold; Kd (αS fibrils [8]): 1450 ± 430 nM
Cc1c(C)n2c(/C=C/c3ccc(N)cc3)c(C)c(=O)n2c1=O [3a] | – | – | – | 385 | 583 | 30800 | 0.7 | 198 | 1.5% | 2.14 | 5.4 fold | 1.0 ×10^−3 | – | – | – | – | – | 26.7 | – | – | –
Cc1c(C)n2c(/C=C/C=C/c3ccc(N(C)C)cc3)c(C)c(=O)n2c1=O [4a] | – | 617 to 618 | 27.6 | 436 | 640 | 36700 | 0.6 | 204 | 13.5% | – | around 3 fold | – | 1.11 | not affected | not affected | competed with the promiscuous binder ThT | 383 | ~ 31.5 | 2.6 fold | 1.12 | Increase in fluorescence intensity within 20 hours of αS aggregation (αS; agitation): 15 fold; Staining of tau-only condensates (Tau0N4R condensates [9]): minimal staining; Fluorescence in αS-containing tau condensates compared to tau-only condensates (Tau0N4R condensates [10]): 3.8 fold; Emission wavelength upon binding to αS fibrils (αS fibrils [6]): 620 nm; Fluorescence lifetime (τ) upon binding to αS fibrils (αS fibrils [6]): 1.27 ns; λem shift ([7]; across solvents with dielectric constants from 2.38 to 8.93): 64 nm; Emission wavelength range (solvatochromism) [7]: 486–640 nm; λem with αS/TMAO (αS monomer; 2 M TMAO): 604 nm; Sensitivity (turn-on) relative to 3c (αS monomer; [11]): 2.2 fold; Sensitivity (turn-on) relative to ThT (αS monomer; [11]): 3.1 fold; λem with αS/TMAO (αS monomer; 4 M TMAO): 606 nm; Sensitivity (turn-on) relative to 3c (αS monomer; [12]): 2.9 fold; Sensitivity (turn-on) relative to ThT (αS monomer; [12]): 5.2 fold; λem with αS/TMAO (αS monomer; 6 M TMAO): 601 nm; Turn-on relative to 2a (so in the source) (αS monomer; [13]): 1.2 fold; Turn-on relative to ThT (αS monomer; [13]): 1.5 fold; Turn-on for αS fibrils relative to Aβ1–42 fibrils (Aβ1–42 fibrils): 15 fold; Turn-on for αS fibrils relative to tau fibrils (tau fibrils): 11 fold; Affinity relative to 3c (αS fibrils [8]; Kd ratio 3c/4a): 3.5 times; Kd (αS fibrils [8]): 420 ± 250 nM
Cc1ccc2c(c1)sc(-c1ccc(N(C)C)cc1)[n+]2C [ThT, Thioflavin-T, reference compound] | only tracking mature fibrils | – | – | – | – | – | – | – | – | – | – | – | 0.15 | – | – | – | – | – | failed to distinguish AFs from lysate | 0.34 | –
CNc1ccc(/C=C/c2c(C)c(=O)n3c(=O)c(C)c(C)n23)cc1 [3b] | – | – | – | 399 | 591 | 26400 | 0.5 | 192 | 2.0% | – | 4.68 fold | 0.7 ×10^−3 | – | – | – | – | – | 30.7 | – | – | Emission wavelength range (solvatochromism) [7]: 486–640 nm
